Experimental data taken from ChEMBL document CHEMBL1154405, “An early response to environmental stress involves regulation of OmpX and OmpF, two enterobacterial outer membrane pore-forming proteins” (2007).
Activity calls are given as the source filed them. The calls are words filed in the database; no cut-off is given here.

How the values were obtained:
Escherichia coli [1] = test: Increase in ompX-lacZ expression in Escherichia coli JM109 assessed as ompX upregulation after 60 mins relative to control; assay type: functional, organism-based
How it was run: (§1)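 Strains electrotransformed with an ompX–lacZ fusion plasmid (pMD08): E. coli JM109, MC1061 ompX::Cm, AG100, CH164 (marA), E. aerogenes ATCC 15038. Grown in LB (with or without NaCl) to OD600 0.2 at 37°C. Treated with subinhibitory stresses (MIC-derived) or NaCl osmotic shock. Miller units read after 60 min; means of five independent experiments with SD.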

Escherichia coli [2] = test: Increase in ompX-lacZ expression in Escherichia coli deltaompX mutant assessed as increase in beta-galactosidase activity after 60 mins relative to control; assay type: functional, organism-based; how it was run: as §1
Escherichia coli [3] = test: Increase in ompX-lacZ expression in Escherichia coli JM109 assessed as increase in beta-galactosidase activity after 60 mins relative to control; assay type: functional, organism-based; how it was run: as §1
Klebsiella aerogenes [4] = test: Increase in ompX-lacZ expression in Enterobacter aerogenes ATCC 15038 assessed as ompX upregulation after 60 mins relative to control; assay type: functional, organism-based; how it was run: as §1
Klebsiella aerogenes [5] = test: Increase in ompX-lacZ expression in Enterobacter aerogenes ATCC 15038 assessed as increase in beta-galactosidase activity after 60 mins relative to control; assay type: functional, organism-based; how it was run: as §1
Escherichia coli [6] = test: Effect on ompF-lacZ fusion translation in wild type Escherichia coli AG100 assessed as percent decrease in Miller units of beta-galactosidase activity after 90 mins relative to control; assay type: functional; design: scale not given: the % may be the effect or the level left
How it was run: (§2)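 E. coli strains carrying ompF-lacZ reporter constructs (pCeJa01/pCeJa02) were grown in LB broth, with or without NaCl, to early exponential phase (OD600 0.2). Stress compounds were then added at subinhibitory concentrations, set from MICs for each strain and promoter, and incubation continued at 37°C. Beta-galactosidase activity (Miller method) was read at time intervals. Percent decrease versus control was calculated, with Student t test and standard deviations.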

Escherichia coli [7] = test: Effect on ompF-lacZ fusion translation in wild type Escherichia coli AG100 assessed as percent decrease in Miller units of beta-galactosidase activity after 60 mins relative to control; assay type: functional; design: scale not given: the % may be the effect or the level left
How it was run: (§3)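 ompF promoter–lacZ fusions (pCeJa01, pCeJa02) carried in E. coli AG100 and its marA mutant CH164, and in MC1061 and MC1061 ompX::Cm. Cultures grown in LB (with or without NaCl) to OD600 0.2, then stress added at subinhibitory levels set per strain and promoter from MIC assays, 37°C. β-Galactosidase measured at time intervals (Miller method); percent decrease versus control, SD, Student t test.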

Escherichia coli [8] = test: Effect on ompF-lacZ fusion translation in ompX-negative Escherichia coli mutant assessed as percent decrease in Miller units of beta-galactosidase activity after 120 mins relative to control; assay type: functional; design: scale not given: the % may be the effect or the level left; how it was run: as §3
Escherichia coli [9] = test: Increase in ompX-lacZ expression in marA-negative Escherichia coli CH164 mutant assessed as beta-galactosidase activity after 60 mins relative to control; assay type: functional; how it was run: as §1
Escherichia coli [10] = test: Effect on ompF-lacZ fusion translation in wild type Escherichia coli MC1061 assessed as percent decrease in Miller units of beta-galactosidase activity after 90 mins relative to control; assay type: functional; design: scale not given: the % may be the effect or the level left; how it was run: as §3
Escherichia coli [11] = test: Effect on ompF-lacZ fusion translation in wild type Escherichia coli MC1061 assessed as percent decrease in Miller units of beta-galactosidase activity after 60 mins relative to control; assay type: functional; design: scale not given: the % may be the effect or the level left; how it was run: as §2
Escherichia coli [12] = test: Effect on ompF-lacZ fusion translation in ompX-negative Escherichia coli mutant assessed as percent decrease in Miller units of beta-galactosidase activity after 90 mins relative to control; assay type: functional; design: scale not given: the % may be the effect or the level left; how it was run: as §3
Escherichia coli [13] = test: Increase in ompX-lacZ expression in Escherichia coli deltaompX mutant assessed as ompX upregulation after 60 mins relative to control; assay type: functional
How it was run: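 E. coli ompX::Cm strain transformed by electroporation with pMD08 (ompX-lacZ fusion), grown in LB broth (with or without NaCl) to OD600 0.2. Stresses were then added at strain-specific subinhibitory concentrations derived from MICs; osmotic shock was given as NaCl. Cultures were incubated 60 min at 37°C with growth rate monitored. Miller-unit beta-galactosidase activity is the mean of five independent experiments with SD.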

Escherichia coli [14] = test: Effect on ompF-lacZ fusion translation in wild type Escherichia coli AG100 assessed as percent decrease in Miller units of beta-galactosidase activity after 120 mins relative to control; assay type: functional; design: scale not given: the % may be the effect or the level left; how it was run: as §3
Escherichia coli [15] = test: Effect on ompF-lacZ fusion translation in wild type Escherichia coli MC1061 assessed as percent decrease in Miller units of beta-galactosidase activity after 120 mins relative to control; assay type: functional; design: scale not given: the % may be the effect or the level left; how it was run: as §3
Escherichia coli [16] = test: Effect on ompF-lacZ fusion transcription in ompX-negative Escherichia coli mutant assessed as percent decrease in Miller units of beta-galactosidase activity after 120 mins relative to control; assay type: functional; design: scale not given: the % may be the effect or the level left; how it was run: as §3
Escherichia coli [17] = test: Effect on ompF-lacZ fusion transcription in wild type Escherichia coli MC1061 assessed as percent decrease in Miller units of beta-galactosidase activity after 120 mins relative to control; assay type: functional; design: scale not given: the % may be the effect or the level left; how it was run: as §3
Escherichia coli [18] = test: Effect on ompF-lacZ fusion transcription in wild type Escherichia coli AG100 assessed as percent decrease in Miller units of beta-galactosidase activity after 60 mins relative to control; assay type: functional; design: scale not given: the % may be the effect or the level left; how it was run: as §3
Escherichia coli [19] = test: Effect on ompF-lacZ fusion transcription in ompX-negative Escherichia coli mutant assessed as percent decrease in Miller units of beta-galactosidase activity after 90 mins relative to control; assay type: functional; design: scale not given: the % may be the effect or the level left; how it was run: as §3
Escherichia coli [20] = test: Effect on ompF-lacZ fusion transcription in wild type Escherichia coli MC1061 assessed as percent decrease in Miller units of beta-galactosidase activity after 90 mins relative to control; assay type: functional; design: scale not given: the % may be the effect or the level left; how it was run: as §3
Escherichia coli [21] = test: Effect on ompF-lacZ fusion transcription in wild type Escherichia coli AG100 assessed as percent decrease in Miller units of beta-galactosidase activity after 120 mins relative to control; assay type: functional; design: scale not given: the % may be the effect or the level left; how it was run: as §3
Escherichia coli [22] = test: Effect on ompF-lacZ fusion transcription in marA-negative Escherichia coli CH164 mutant assessed as percent decrease in Miller units of beta-galactosidase activity after 120 mins relative to control; assay type: functional; design: scale not given: the % may be the effect or the level left; how it was run: as §2
Escherichia coli [23] = test: Effect on ompF-lacZ fusion transcription in marA-negative Escherichia coli CH164 mutant assessed as percent decrease in Miller units of beta-galactosidase activity after 60 mins relative to control; assay type: functional; design: scale not given: the % may be the effect or the level left; how it was run: as §3
Klebsiella aerogenes [24] = test: Induction of ompX-lacZ expression in Enterobacter aerogenes ATCC 15038 assessed as total RNA content after 30 mins by RT-PCR; assay type: functional, organism-based
Escherichia coli [25] = test: Effect on ompF-lacZ fusion transcription in ompX-negative Escherichia coli mutant assessed as percent decrease in Miller units of beta-galactosidase activity after 60 mins relative to control; assay type: functional; design: scale not given: the % may be the effect or the level left; how it was run: as §3
Escherichia coli [26] = test: Effect on ompF-lacZ fusion transcription in marA-negative Escherichia coli CH164 mutant assessed as percent decrease in Miller units of beta-galactosidase activity after 90 mins relative to control; assay type: functional; design: scale not given: the % may be the effect or the level left; how it was run: as §3
Escherichia coli [27] = test: Effect on ompF-lacZ fusion translation in marA-negative Escherichia coli CH164 mutant assessed as percent decrease in Miller units of beta-galactosidase activity after 60 mins relative to control; assay type: functional; design: scale not given: the % may be the effect or the level left; how it was run: as §2
Escherichia coli [28] = test: Effect on ompF-lacZ fusion translation in marA-negative Escherichia coli CH164 mutant assessed as percent decrease in Miller units of beta-galactosidase activity after 120 mins relative to control; assay type: functional; design: scale not given: the % may be the effect or the level left; how it was run: as §2
Escherichia coli [29] = test: Effect on ompF-lacZ fusion transcription in wild type Escherichia coli AG100 assessed as percent decrease in Miller units of beta-galactosidase activity after 90 mins relative to control; assay type: functional; design: scale not given: the % may be the effect or the level left; how it was run: as §3
Escherichia coli [30] = test: Effect on ompF-lacZ fusion translation in ompX-negative Escherichia coli mutant assessed as percent decrease in Miller units of beta-galactosidase activity after 60 mins relative to control; assay type: functional; design: scale not given: the % may be the effect or the level left; how it was run: as §3
Escherichia coli [31] = test: Effect on ompF-lacZ fusion translation in marA-negative Escherichia coli CH164 mutant assessed as percent decrease in Miller units of beta-galactosidase activity after 90 mins relative to control; assay type: functional; design: scale not given: the % may be the effect or the level left; how it was run: as §2
Escherichia coli [32] = test: Induction of ompX transcription in SoxS-positive Escherichia coli K12 relative to control; assay type: functional

SMILES | Activity (Escherichia coli [1]) | Activity (Escherichia coli [2]) | Activity (Escherichia coli [3]) | Activity (Klebsiella aerogenes [4]) | Activity (Klebsiella aerogenes [5]) | Activity (Escherichia coli [6]) | Activity (Escherichia coli [7]) | Activity (Escherichia coli [8]) | Activity (Escherichia coli [9]) | Activity (Escherichia coli [10]) | Activity (Escherichia coli [11]) | Activity (Escherichia coli [12]) | Activity (Escherichia coli [13]) | Activity (Escherichia coli [14]) | Activity (Escherichia coli [15]) | Activity (Escherichia coli [16]) | Activity (Escherichia coli [17]) | Activity (Escherichia coli [18]) | Activity (Escherichia coli [19]) | Activity (Escherichia coli [20]) | other results
CCn1cc(C(=O)O)c(=O)c2ccc(C)nc21 | Active | Active | Active | Active | Active | – | – | – | – | – | – | – | – | – | – | – | – | – | – | – | –
NCCc1ccccc1 | Active | Active | Active | Active | Active | – | – | – | – | – | – | – | – | – | – | – | – | – | – | – | –
c1ccc(-c2ccccn2)nc1 [DIPYRIDYL] | Active | – | Active | Active | Active | 53% | 52% | 28.6% | Active | 16.1% | 7.4% | 19% | 2 | 55% | 18.4% | – | – | – | – | – | –
CCn1cc(C(=O)O)c(=O)c2cc(F)c(N3CCNCC3)cc21 [NORFLOXACIN] | Active | Active | Active | Active | Active | – | 14.1% | 22% | 1.5 | 27.1% | – | 21.7% | – | 16.6% | 27.5% | 19.2% | 24% | 13.2% | 18.6% | 14.9% | Activity (Escherichia coli [21]): 8.2%
CO[C@@H]1[C@@H](OC(N)=O)[C@@H](O)[C@H](Oc2ccc3c(O)c(NC(=O)c4ccc(O)c(CC=C(C)C)c4)c(=O)oc3c2C)OC1(C)C [NOVOBIOCIN] | Active | – | Active | Active | Active | 39.8% | 48.5% | 55.2% | Active | 38.4% | 21.3% | 45.3% | 2 | 46.8% | 50.9% | 36% | 36.5% | 25.5% | 25.3% | 28.6% | Activity (Escherichia coli [22]): 24.5%; Activity (Escherichia coli [23]): 9.5%; Activity (Klebsiella aerogenes [24]): Active; Activity (Escherichia coli [25]): 17%; Activity (Escherichia coli [26]): 20%; Activity (Escherichia coli [27]): 23.6%; Activity (Escherichia coli [28]): 26.9%; Activity (Escherichia coli [21]): 25.7%; Activity (Escherichia coli [29]): 32.6%; Activity (Escherichia coli [30]): 28.4%; Activity (Escherichia coli [31]): 21.2%
C[n+]1ccc(-c2cc[n+](C)cc2)cc1 [PARAQUAT] | Active | Active | Active | Active | Active | – | – | – | – | – | – | – | – | – | – | – | – | – | – | – | Activity (Escherichia coli [32]): 1.2
O=C(O)c1ccccc1O [SALICYLIC ACID] | Active | – | Active | Active | Active | 51.8% | 59% | 43.7% | – | 46.8% | 42.5% | 40.9% | 2 | 49% | 45.6% | 14.8% | 17.3% | 29.9% | 26% | 25% | Activity (Escherichia coli [23]): 17.4%; Activity (Klebsiella aerogenes [24]): Active; Activity (Escherichia coli [25]): 21%; Activity (Escherichia coli [26]): 15.5%; Activity (Escherichia coli [21]): 15.8%; Activity (Escherichia coli [29]): 25.7%; Activity (Escherichia coli [30]): 35.3%
